The source made the active and inactive calls. The calls are words filed in the database; no cut-off is given here.
Tests used:
[1] = system: Rattus norvegicus; experiment: Ulcerogenicity in albino Wistar rat assessed as gastric muscular layer damage at 0.15 mmol/kg, po by hematoxylin and eosin staining-based assay; assay type: toxicity, organism-based, Stomach; conditions: in vivo
[2] = system: Rattus norvegicus; experiment: Ulcerogenicity in albino Wistar rat assessed as gastric deep mucosal damage at 0.15 mmol/kg, po by hematoxylin and eosin staining-based assay; assay type: toxicity, organism-based, Stomach; conditions: in vivo
[3] = system: Rattus norvegicus; experiment: Ulcerogenicity in albino Wistar rat assessed as gastric superficial mucosal damage at 0.15 mmol/kg, po by hematoxylin and eosin staining-based assay; assay type: toxicity, organism-based, Stomach; conditions: in vivo
[4] = system: Rattus norvegicus; experiment: Ulcerogenicity in albino Wistar rat assessed as gastric surface epithelial damage at 0.15 mmol/kg, po by hematoxylin and eosin staining-based assay; assay type: toxicity, organism-based, Stomach; conditions: in vivo
[5] = organism: Homo sapiens; experiment: Selectivity index, ratio of IC50 for COX1 (unknown origin) to IC50 for human recombinant COX2
[6] = system: Rattus norvegicus; experiment: Antiinflammatory activity in albino Wistar rat assessed as inhibition of carrageenan-induced hind paw edema at 0.05 mmol/kg, po administered 1 hr prior to carrageenan challenge measured after 5 hrs by plethysmometric analysis relative to control; assay type: functional
How it was run: (§1)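 Oedema raised by s.c. injection of 0.1 ml of freshly prepared 1% carrageenan in saline into the right hind paw. Test agents given orally at 0.05 mmol/kg, 1 h before carrageenan; saline vehicle control. Paw volume read by plethysmometer at 3 h and 5 h.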

[7] = system: Rattus norvegicus; experiment: Antiinflammatory activity in albino Wistar rat assessed as inhibition of carrageenan-induced hind paw edema at 0.05 mmol/kg, po administered 1 hr prior to carrageenan challenge measured after 3 hrs by plethysmometric analysis relative to control; assay type: functional; how it was run: as §1
[8] = molecular target: T1, Prostaglandin G/H synthase 2 (Homo sapiens, UniProt P35354); experiment: Inhibition of human recombinant COX2 expressed in insect cell expression system using TMPD and arachidonic acid as substrate incubated for 1 min prior to substrate addition by spectrophotometry
T1 sequence (P35354 whole entry): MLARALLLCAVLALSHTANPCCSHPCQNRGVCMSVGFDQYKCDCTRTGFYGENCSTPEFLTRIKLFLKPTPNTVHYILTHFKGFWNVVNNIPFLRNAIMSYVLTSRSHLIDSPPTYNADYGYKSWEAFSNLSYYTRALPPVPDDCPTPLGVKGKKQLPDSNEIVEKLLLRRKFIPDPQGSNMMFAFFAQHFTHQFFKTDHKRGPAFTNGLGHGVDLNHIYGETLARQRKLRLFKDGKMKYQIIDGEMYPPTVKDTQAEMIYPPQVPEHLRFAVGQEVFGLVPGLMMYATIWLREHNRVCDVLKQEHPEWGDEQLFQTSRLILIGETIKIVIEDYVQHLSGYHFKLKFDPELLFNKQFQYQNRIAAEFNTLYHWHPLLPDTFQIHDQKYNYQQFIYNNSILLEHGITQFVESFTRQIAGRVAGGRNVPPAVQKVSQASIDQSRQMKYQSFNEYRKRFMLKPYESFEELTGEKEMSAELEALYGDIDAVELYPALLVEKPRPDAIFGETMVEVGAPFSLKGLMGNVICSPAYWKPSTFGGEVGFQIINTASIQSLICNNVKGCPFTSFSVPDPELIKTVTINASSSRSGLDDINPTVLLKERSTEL

[9] = molecular target: Prostaglandin G/H synthase 1 (Homo sapiens, UniProt P23219); experiment: Inhibition of COX1 (unknown origin)
[10] = system: Rattus norvegicus; experiment: Antinociceptive activity in albino Wistar rat assessed as thermal-stimulus induced tail flick latency at 0.05 mmol/kg, po after 120 mins (reference value: 2.38 +/- 0.11 mins); assay type: functional
[11] = system: Rattus norvegicus; experiment: Antinociceptive activity in albino Wistar rat assessed as thermal-stimulus induced tail flick latency at 0.05 mmol/kg, po after 60 mins (reference value: 2.54 +/- 0.05 mins); assay type: functional
[12] = system: Rattus norvegicus; experiment: Antinociceptive activity in albino Wistar rat assessed as thermal-stimulus induced tail flick latency at 0.05 mmol/kg, po after 30 mins (reference value: 2.22 +/- 0.20 mins); assay type: functional
[13] = system: Mus musculus; experiment: Antinociceptive activity in mouse assessed as inhibition of acetic acid-induced writhing at 0.05 mmol/kg, po administered 30 mins prior to acetic acid-challenge measured after 20 mins relative to control; assay type: functional
How it was run: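 Writhing in mice by the Koster method. Six animals per group, compound given orally at 0.05 mmol/kg 30 min before i.p. 0.6% (v/v) acetic acid (80 mg/kg). Total writhes counted over 20 min after acetic acid injection.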

[14] = Antiinflammatory activity in macrophages (unknown origin) assessed as inhibition of TNF-alpha secretion incubated for 2 hrs by ELISA relative to control; assay type: functional, Macrophage
How it was run: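 Macrophages grown in RPMI 1640 with 10% FBS, glutamine and penicillin/streptomycin, plated at 2 × 10^6 cells/mL. Pre-treated with cytochalasin D (2.5 µM per 10^6 cells) for 30 min, kept on throughout. Cells exposed to varying compound concentrations. TNF-α in supernatants measured by sandwich ELISA with TMB read at 450 nm, quantified against the kit standard.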

[15] = system: Rattus norvegicus; experiment: Antiinflammatory activity in albino Wistar rat assessed as inhibition of carrageenan-induced hind paw edema at 0.05 mmol/kg, po administered 1 hr prior to carrageenan challenge by plethysmometric analysis; assay type: functional, organism-based; conditions: TDE = time-dependent effect; how it was run: as §1

Sequence of Prostaglandin G/H synthase 1 (P23219 whole entry): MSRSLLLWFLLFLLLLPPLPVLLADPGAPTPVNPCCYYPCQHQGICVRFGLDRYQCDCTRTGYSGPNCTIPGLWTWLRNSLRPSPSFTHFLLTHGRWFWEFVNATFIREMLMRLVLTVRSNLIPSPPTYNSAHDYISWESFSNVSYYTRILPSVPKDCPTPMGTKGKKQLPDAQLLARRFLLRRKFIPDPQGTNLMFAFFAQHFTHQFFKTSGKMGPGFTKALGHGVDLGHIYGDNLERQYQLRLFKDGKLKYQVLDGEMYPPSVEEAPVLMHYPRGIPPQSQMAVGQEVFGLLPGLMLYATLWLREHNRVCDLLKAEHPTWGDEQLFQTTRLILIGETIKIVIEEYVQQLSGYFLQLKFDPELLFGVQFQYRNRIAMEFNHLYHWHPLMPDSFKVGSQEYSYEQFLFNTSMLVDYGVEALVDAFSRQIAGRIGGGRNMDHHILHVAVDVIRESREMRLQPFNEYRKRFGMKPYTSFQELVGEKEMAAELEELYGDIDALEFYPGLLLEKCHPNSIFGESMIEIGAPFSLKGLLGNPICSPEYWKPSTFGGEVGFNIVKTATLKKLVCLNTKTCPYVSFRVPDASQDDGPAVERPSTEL

| SMILES | Activity [1] | Activity [2] | Activity [3] | Activity [4] | Ratio IC50 [5] | inhibition in vivo at 50 µmol/kg [6] [%] | inhibition in vivo at 50 µmol/kg [7] [%] | IC50 [8] [µM] | IC50 [9] [µM] | Time [10] [min] | Time [11] [min] | Time [12] [min] | inhibition in vivo at 50 µmol/kg [13] [%] | inhibition (INH) [14] [%] | inhibition [15] | inhibition [6] | inhibition [7] |
| --- | --- | --- | --- | --- | --- | --- | --- | --- | --- | --- | --- | --- | --- | --- | --- | --- | --- |
| O=c1oc2ccc(Cl)cc2n1Cc1cn(-c2ccc(Cl)cc2)nn1 | Non-toxic | Non-toxic | Non-toxic | Non-toxic | 41.2 | 65.1 | 67.4 | 2.7 | 111 | – | – | – | – | – | – | – | – |
| O=c1oc2ccc(Cl)cc2n1Cc1cn(-c2ccccc2F)nn1 | Non-toxic | Non-toxic | Non-toxic | Non-toxic | 44.6 | – | – | 3.1 | 138 | 2.64 | 2.78 | 2.88 | – | – | – | – | – |
| Cc1ccc2c(c1)oc(=O)n2Cc1cn(-c2ccc(F)cc2)nn1 | Non-toxic | Non-toxic | Non-toxic | Non-toxic | 72.8 | 80.6 | 81.4 | 2.4 | 175 | 3.36 | 3.24 | 3.1 | – | – | – | – | – |
| COc1ccc2c(c1)c(CC(=O)O)c(C)n2C(=O)c1ccc(Cl)cc1 [INDOMETHACIN] | Toxic | Toxic | Toxic | Toxic | – | 82.2 | 79.1 | – | – | 3.54 | 3.68 | 3.12 | 44.7 | 64.01 | – | – | – |
| Cc1ccc2c(c1)oc(=O)n2Cc1cn(-c2ccccc2Cl)nn1 | Non-toxic | Non-toxic | Non-toxic | Non-toxic | 57.6 | 72.9 | 71.8 | 3.6 | 207 | 2.56 | 2.44 | 2.18 | – | – | tde | – | – |
| Cc1ccc2oc(=O)n(Cc3cn(-c4ccc(Br)cc4)nn3)c2c1 | Non-toxic | Non-toxic | Non-toxic | Non-toxic | 67.7 | 74.8 | 73.2 | 2.78 | 188 | 2.88 | 2.74 | 2.62 | 41.8 | 50.95 | tde | – | – |
| CCOc1ccc(-n2cc(Cn3c(=O)oc4ccccc43)nn2)cc1 | – | – | – | – | – | – | – | – | – | – | – | – | – | – | – | Active | Active |
| O=c1oc2ccccc2n1Cc1cn(-c2cccnc2)nn1 | – | – | – | – | – | – | – | – | – | – | – | – | – | – | – | Active | Active |
| O=c1oc2ccccc2n1Cc1cn(-c2cccc([N+](=O)[O-])c2)nn1 | – | – | – | – | – | – | – | – | – | – | – | – | – | – | – | inactive | inactive |
| Cc1ccc2c(c1)oc(=O)n2Cc1cn(-c2ccc(Cl)cc2)nn1 | Non-toxic | Non-toxic | Non-toxic | Non-toxic | 69.5 | 76.7 | 74 | 5.6 | 389 | 3.34 | 3.22 | 3.08 | – | – | – | – | – |
| COc1ccc(-n2cc(Cn3c(=O)oc4ccccc43)nn2)cc1 | – | – | – | – | – | – | – | – | – | – | – | – | – | – | – | Active | Active |

Reference: ChEMBL document CHEMBL3085681, “Synthesis of novel 1,2,3-triazole based benzoxazolinones: their TNF-α based molecular docking with in-vivo anti-inflammatory, antinociceptive activities and ulcerogenic risk evaluation” (Eur J Med Chem, 2013)
